Source: the RNAGym collection of RNA variant scans (doi:10.1126/science.aae0568)
This sample holds only a part of the variants without activity.

B1: tRNA (parent)
chain: GUUCCGUUGGCGUAAUGGUAACGCGUCUCCCUCCUAAGGAGAAGACUGCGGGUUCGAGUCCCGUACGGAACG

Variants of: B1
Experiment: yeast fitness relative to wild type (ratio to wild type); higher = fitter; tRNA-Arg(CCU), competitive growth, 37 C, YPD
Summary of the method: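 A pool of Saccharomyces cerevisiae strains, each with a tRNA-Arg(CCU) gene variant at the native genomic locus, was competed in YPD at 37°C for 24 hours across six parallel replicates. The variants had been chemically synthesised at a 3% per-site mutation rate over 69 sites, and gene amplicons before and after competition were read by 100-nucleotide paired-end sequencing. Darwinian fitness relative to wild type rested on changes in genotype frequencies. Genotypes required ≥ 100 starting reads, and estimates < 0.5 were set to 0.5.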
In the case of GUUCCGUUAGCGUAAUGGUAACGCGACUCCCUCCUAAGGAGAUGACUGCGGGUUCGAGUCCCGUUCGGAACG [G9A U26A A43U A65U], the yeast fitness is reported as 0.562. In the case of GUUCCGUUAGCGUAAUGGUAACGCGACUCCCUCCUAAGGAGAAGACUGCGGGUUCAAGUCCCGUACAGAACG [G9A U26A G56A G67A], the yeast fitness is reported as ≤ 0.5. In the case of GUUCCGUUAGCGUAAUGGUAACGCGCCUCCCUCCUUAGAAGAAGACUGCGGGUUCGAGUCCCGUACGGAACG [G9A U26C A36U G39A], the yeast fitness is reported as ≤ 0.5. Variant GUUCCGUUAGCGUAAUGGUAACGCGCCUCCCUCCUAAGGAGAAGACUGUGGGUUCGAGUCCCGUACGGAACG [G9A U26C C49U] has a yeast fitness of 0.685. Work on GUUCCGUUAGCGUAAUGGUAACGCGGCUCCCUCCUAAGGAGAAGACUGCGGGUUCGUGUCCCGUACGGAACG [G9A U26G A57U] yielded a yeast fitness of 0.631. In the case of GUUCCGUUAGCGUAAUGGUAACGCGGCUCCCUCCUAAGGAGAAGACUGCGGGUUCGAGUCCCGUACGGGCCG [G9A U26G A69G A70C], the yeast fitness is reported as ≤ 0.5. Work on GUUCCGUUAGCGUAAUGGUAACGCGGCUCCCUCCUAAGGAGAAGACUGCGGGUUCGAGUACCGUACGGAACG [G9A U26G C60A] yielded a yeast fitness of 0.539. Variant GUUCCGUUAGCGUAAUGGUAACGCGUCACCCUCCUAAGGAGAAGGCUGCGGGUUCGAGUCCCGUACGGAACG [G9A U28A A45G] has a yeast fitness of 0.645. With GUUCCGUUAGCGUAAUGGUAACGCGUCCCCCUCCUAAGGAGAAGACUGCGGGUUCGAGUCCCGUACGGAACG [G9A U28C] the yeast fitness was 0.855. With GUUCCGUUAGCGUAAUGGUAACGCGUCCCCCUCCUAUGGAGAAGACAGCGGGUUCGAGUCUCGUACGGAACG [G9A U28C A37U U47A C61U] the yeast fitness was 0.871. With GUUCCGUUAGCGUAAUGGUAACGCGUCCCCCUCCUAAAGAGAAAACUGCGCGUUCGACUCCCGUACGGAACG [G9A U28C G38A G44A G51C G58C] the yeast fitness was ≤ 0.5. With GUUCCGUUAGCGUAAUGGUAACGCGUCCCCCUCCUAAGGAGAAAACUGCGCGUUCGACUCCCGUACGGAACG [G9A U28C G44A G51C G58C] the yeast fitness was 0.51. In the case of GUUCCGUUAGCGUAAUGGUAACGCGUCCCCCUCCUAAGGAGAAAACUGCGGGUUCGAGUCCCGUACGCAACG [G9A U28C G44A G68C], the yeast fitness is reported as ≤ 0.5. Variant GUUCCGUUAGCGUAAUGGUAACGCGUCGCCCUCCUAAGGCGGAGACUGCGGGUUCGAGUCCCGUACGGAACG [G9A U28G A40C A42G] has a yeast fitness of 0.76. With GUUCCGUUAGCGUAAUGGUAACGCGUCUCCCCGCUAGGGAGAAGACUGCGGAUUUGAGUCCCGUUCGGAACG [G9A U32C C33G A37G G52A C55U A65U] the yeast fitness was 0.583. In the case of GUUCCGUUAGCGUAAUGGUAACGCGUCUCCCGCCUAAGGAGAAGACUGCGGGUUCGAGUCCCGUACGGAACG [G9A U32G], the yeast fitness is reported as 0.616. In the case of GUUCCGUUAGCGUAAUGGUAACGCGUCUCCCUCCAAUGGAGAAGAUUGCGGGUUCGAGUCCCGUCCGGAACG [G9A U35A A37U C46U A65C], the yeast fitness is reported as 0.633. For GUUCCGUUAGCGUAAUGGUAACGCGUCUCCCUCCAAAGGAGACGACUGCGGGUUCGAGUCCCGUACGGAACG [G9A U35A A43C], the yeast fitness was ≤ 0.5. In the case of GUUCCGUUAGCGUAAUGGUAACGCGUCUCCCUCCCAAGGAGUAGACUGCGGGUUCGAGUCCCGUACGGAACG [G9A U35C A42U], the yeast fitness is reported as ≤ 0.5. For GUUCCGUUAGCGUAAUGGUAACGCGUCUCCCUCCUAAGGAGAAGACAGCGGGUUCGAGUCCCGUACGGUACG [G9A U47A A69U], the yeast fitness was 0.676. With GUUCCGUUAGCGUAAUGGUAACGCGUCUCCCUCCUAAGGAGAAGACCGCGGGUUCGAGUCCCGUACGGAACG [G9A U47C] the yeast fitness was 0.909. For GUUCCGUUAGCGUAAUGGUAACGCGUCUCCCUCCUAAGGAGAAGACCCCGGGUUCGAGACCCGUAAGGCACG [G9A U47C G48C U59A C66A A69C], the yeast fitness was ≤ 0.5. Variant GUUCCGUUAGCGUAAUGGUAACGCGUCUCCCUCCUAAGGAGAAGACGGCGGGUUCGAGUCCCGUACGGAACG [G9A U47G] has a yeast fitness of 0.626. Work on GUUCCGUUAGCGUAAUGGUAACGCGUCUCCCUCCUAAGGAGAAGACUGCGGGAUCGAGUCCCGUACGGAACG [G9A U53A] yielded a yeast fitness of 0.701. For GUUCCGUUAGCGUAAUGGUAACGCGUCUCCCUCCUAAGGAGAAGACUGCGGGAUCGAGUCCCGUCCGGACCG [G9A U53A A65C A70C], the yeast fitness was ≤ 0.5. With GUUCCGUUAGCGUAAUGGUAACGCGUCUCCCUCCUAAGGAGAAGACUGCGGGUACGAGUCCCGUACGGAACG [G9A U54A] the yeast fitness was 0.696. With GUUCCGUUAGCGUAAUGGUAACGCGUCUCCCUCCUAAGGAGAAGACUGCGGGUUCGAGACCCGUACGGAACG [G9A U59A] the yeast fitness was 0.936. For GUUCCGUUCGCGUCUUGGUAACACGUCUCCCUCAUAAGGAGAAGACUGCGGGUUCGAGUCCCGUACGGAACG [G9C A14C A15U G23A C34A], the yeast fitness was ≤ 0.5. In the case of GUUCCGUUCGCGUCAUGGUUACCCGUCUCCUUCCUAAGGAGAAGACUGCGGGUUUGAGUCCCGUACGGAACG [G9C A14C A20U G23C C31U C55U], the yeast fitness is reported as ≤ 0.5. For GUUCCGUUCGCGUCAUGGUAACGCGUCUCCCUCCUAAGGAGAAGACUGCGGGUUCGAGUCCCGUAUGGAACG [G9C A14C C66U], the yeast fitness was ≤ 0.5. In the case of GUUCCGUUCGCGUCAUGGUAACGCGUCUCCCUCCUAAGGAGAACACCGCGGGUUCGCGUCCCGUACGGAACG [G9C A14C G44C U47C A57C], the yeast fitness is reported as ≤ 0.5. In the case of GUUCCGUUCGCGUCACGGUAACGCGUUUACCUGCUAAGGAGAAGACUGCGGGUUCGAGUCCCGUAAGGAACG [G9C A14C U16C C27U C29A C33G C66A], the yeast fitness is reported as 0.577. In the case of GUUCCGUUCGCGUGAUGGUAACGCGUCUCCCUCCUAAGGAGAAGACUGCGGGUUCGAGUCCCGUACGGAACG [G9C A14G], the yeast fitness is reported as 0.579. For GUUCCGUUCGCGUGAUGGUAACGCGUCUCCCUCCUAAGGAGAAGGCUGCGGGUUCGAGUCCCGUACGGAACG [G9C A14G A45G], the yeast fitness was ≤ 0.5. In the case of GUUCCGUUCGCGUGAUGGUAACGCGUCUCCCUCCUAAGGAGAAGACUGCGGGUUCGUGUAGCGUACGGAACG [G9C A14G A57U C60A C61G], the yeast fitness is reported as ≤ 0.5. In the case of GUUCCGUUCGCGUGAUGGUAACGCGUCUUCCUCCUCAGGAGAAGGCUGCGGGUUCGAGUCCCGUACUGAACG [G9C A14G C29U A36C A45G G67U], the yeast fitness is reported as ≤ 0.5. In the case of GUUCCGUUCGCGUGAUGGUAACGCGUCUCCCUCCUAAGGAGAAGACUGCGGGUUGGAGUCUCGUACGGAACG [G9C A14G C55G C61U], the yeast fitness is reported as ≤ 0.5.
